Assay results published in ChEMBL document CHEMBL1781970, “Synthesis and antiproliferative evaluation of 23-hydroxybetulinic acid derivatives” (Eur J Med Chem, 2011).
One block for each compound: values may come before it.

Legend:
Format in all cases: functional, cell-based
HeLa = assay: Antiproliferative activity against human HeLa cells after 72 hrs by MTT assay
Outline: (§1)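 Cells grown in RPMI 1640 with 10% FBS and 1% penicillin-streptomycin at 37 °C, 5% CO2, then seeded overnight in 96-well plates. Test compounds were dissolved in DMSO (doxorubicin control in PBS) and given at various concentrations for 72 h at 37 °C. MTT (5 mg/mL in PBS) was added for 4 h and OD read at 570 nm. IC50 was taken from dose-response curves; mean ± SD, ≥3 independent experiments.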

MCF7 = assay: Antiproliferative activity against human MCF7 cells after 72 hrs by MTT assay; conditions: MCF7, 72 h; outline: as §1
HepG2 = assay: Antiproliferative activity against human HepG2 cells after 72 hrs by MTT assay; conditions: HepG2, 72 h; outline: as §1
B16 = assay: Antiproliferative activity against mouse B16 cells after 72 hrs by MTT assay; conditions: B16, 72 h; outline: as §1
A-375 = assay: Antiproliferative activity against human A375 cells after 72 hrs by MTT assay; conditions: A-375, 72 h; outline: as §1

SMILES: C=C(C)[C@@H]1CC[C@]2(C(=O)N3CCC(N4CCCCC4)CC3)CC[C@]3(C)[C@H](CC[C@@H]4[C@@]5(C)CC[C@H](OC(C)=O)[C@@](C)(COC(C)=O)[C@@H]5CC[C@]43C)[C@@H]12
IC50 (HeLa): 10.8 µM
IC50 (MCF7): 6.86 µM
IC50 (HepG2): 11.1 µM
IC50 (B16): 9.57 µM
IC50 (A-375): 8.42 µM

SMILES: C=C(C)[C@@H]1CC[C@]2(C(=O)NCCN)CC[C@]3(C)[C@H](CC[C@@H]4[C@@]5(C)CC[C@H](OC(C)=O)[C@@](C)(COC(C)=O)[C@@H]5CC[C@]43C)[C@@H]12
IC50 (HeLa): 7.39 µM
IC50 (MCF7): 3.93 µM
IC50 (HepG2): 7.99 µM
IC50 (B16): 4.61 µM
IC50 (A-375): 9.99 µM

SMILES: C=C(C)[C@@H]1CC[C@]2(C(=O)N3CCOCC3)CC[C@]3(C)[C@H](CC[C@@H]4[C@@]5(C)CC[C@H](OC(C)=O)[C@@](C)(COC(C)=O)[C@@H]5CC[C@]43C)[C@@H]12
IC50 (HeLa): 7.47 µM
IC50 (MCF7): 26.4 µM
IC50 (HepG2): 9.74 µM
IC50 (B16): 18.5 µM
IC50 (A-375): 4.33 µM

SMILES: C=C(C)[C@@H]1CC[C@]2(C(=O)N3CCC(N4CCCCC4)CC3)CC[C@]3(C)[C@H](CC[C@@H]4[C@@]5(C)CC[C@H](O)[C@@](C)(CO)[C@@H]5CC[C@]43C)[C@@H]12
IC50 (HeLa): 8.42 µM
IC50 (MCF7): 6.78 µM
IC50 (HepG2): 12.6 µM
IC50 (B16): 5.71 µM
IC50 (A-375): 9.67 µM

SMILES: C=C(C)[C@@H]1CC[C@]2(C(=O)NCCN)CC[C@]3(C)[C@H](CC[C@@H]4[C@@]5(C)CC[C@H](O)[C@@](C)(CO)[C@@H]5CC[C@]43C)[C@@H]12
IC50 (HeLa): 8.92 µM
IC50 (MCF7): 2.93 µM
IC50 (HepG2): 9.57 µM
IC50 (B16): 8.38 µM
IC50 (A-375): 4.83 µM

SMILES: C=C(C)[C@@H]1CC[C@]2(C(=O)N3CCNCC3)CC[C@]3(C)[C@H](CC[C@@H]4[C@@]5(C)CC[C@H](O)[C@@](C)(CO)[C@@H]5CC[C@]43C)[C@@H]12
IC50 (HeLa): 7.12 µM
IC50 (MCF7): 2.27 µM
IC50 (HepG2): 8.85 µM
IC50 (B16): 4.39 µM
IC50 (A-375): 2.3 µM

SMILES: C=C(C)[C@@H]1CC[C@]2(C(=O)NCC(=O)N[C@@H](C)C(=O)OC)CC[C@]3(C)[C@H](CC[C@@H]4[C@@]5(C)CC[C@H](O)[C@@](C)(CO)[C@@H]5CC[C@]43C)[C@@H]12
IC50 (HeLa): 8.27 µM
IC50 (MCF7): 8.95 µM
IC50 (HepG2): 12.1 µM
IC50 (B16): 11.3 µM
IC50 (A-375): 5.01 µM

SMILES: C=C(C)[C@@H]1CC[C@]2(C(=O)NCC(=O)N3CCC[C@H]3C(=O)OC)CC[C@]3(C)[C@H](CC[C@@H]4[C@@]5(C)CC[C@H](O)[C@@](C)(CO)[C@@H]5CC[C@]43C)[C@@H]12
IC50 (HeLa): 4.84 µM
IC50 (MCF7): 7.58 µM
IC50 (HepG2): 9.33 µM
IC50 (B16): 8.23 µM
IC50 (A-375): 3.34 µM

The remaining lines, values ahead:

IC50 (HeLa): 9.84 µM
IC50 (MCF7): 47.1 µM
IC50 (HepG2): 8.41 µM
IC50 (B16): > 100 µM
IC50 (A-375): 19 µM
SMILES: C=CCN(CC=C)C(=O)[C@]12CC[C@@H](C(=C)C)[C@@H]1[C@H]1CC[C@@H]3[C@@]4(C)CC[C@H](OC(C)=O)[C@@](C)(COC(C)=O)[C@@H]4CC[C@@]3(C)[C@]1(C)CC2

IC50 (HeLa): 9.18 µM
IC50 (MCF7): 97.6 µM
IC50 (HepG2): 12.3 µM
IC50 (B16): 24.2 µM
IC50 (A-375): 8.71 µM
SMILES: C=C(C)[C@@H]1CC[C@]2(C(=O)OCCN3CCOCC3)CC[C@]3(C)[C@H](CC[C@@H]4[C@@]5(C)CC[C@H](OC(C)=O)[C@@](C)(COC(C)=O)[C@@H]5CC[C@]43C)[C@@H]12

IC50 (HeLa): 9.78 µM
IC50 (MCF7): 27.2 µM
IC50 (HepG2): 9.78 µM
IC50 (B16): 93.7 µM
IC50 (A-375): 5.83 µM
SMILES: C=C(C)[C@@H]1CC[C@]2(C(=O)N3CCC[C@H]3C(=O)OC)CC[C@]3(C)[C@H](CC[C@@H]4[C@@]5(C)CC[C@H](OC(C)=O)[C@@](C)(COC(C)=O)[C@@H]5CC[C@]43C)[C@@H]12

IC50 (HeLa): 0.13 µM
IC50 (MCF7): 0.19 µM
IC50 (B16): 0.14 µM
IC50 (A-375): 0.13 µM
SMILES: COc1cccc2c1C(=O)c1c(O)c3c(c(O)c1C2=O)C[C@@](O)(C(=O)CO)C[C@@H]3O[C@H]1C[C@H](N)[C@H](O)[C@H](C)O1 [DOXORUBICIN]
